Results reported in ChEMBL document CHEMBL5104210, “Discovery of antipsychotic loxapine derivatives against intracellular multidrug-resistant bacteria” (RSC Med Chem, 2022).
pEC50: −log10 of the molar value. Activity calls are given as the source filed them. No cut-off for these calls is given here.

Experiments:
[1] = Cytotoxicity against mouse RAW264.7 cells assessed as reduction in number of cells by DAPI staining based high-content image analysis; assay type: toxicity, cell-based
In short: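 RAW264.7 seeded 20 h, infected 1 h with RFP-expressing S. Typhimurium (MOI 50), 100 mg/L gentamicin 1 h, then compound with 20 mg/L gentamicin 24 h. Cells stained with CellTracker Green, fixed in 3.7% formaldehyde, DAPI 0.2 mg/L. Whole-well high-content imaging at 10×; viable cells counted as DAPI-stained nuclei; CC50 calculated.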

[2] = tested on: Salmonella typhimurium; assay: Antibacterial activity against intracellular multidrug-resistant Salmonella typhimurium ATCC14028 infected in mouse RAW264.7 cells assessed as reduction in intracellular bacterial survival level by RFP staining based high-content image analysis; assay type: functional, organism-based, Salmonella enterica subsp. enterica serovar Typhimurium; conditions: Salmonella enterica, ATCC14028, RAW264.7
In short: (§1)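 RAW264.7 cells were seeded for 20 h, then infected for 1 h at MOI 50 with RFP-expressing bacteria (2 h subculture, OD600 0.6 ≈ 1×10^8 CFU/mL). Gentamicin 100 mg/L was given for 1 h, then compound plus 20 mg/L gentamicin for 24 h. Cells were stained with CellTracker Green, fixed, and stained with DAPI. Whole-well high-content imaging gave intracellular RFP intensity for EC50 and DAPI nuclei counts for CC50.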

[3] = Selectivity ratio of CC50 for cytotoxicity against mouse RAW264.7 cells to EC50 for antibacterial activity against intracellular multidrug-resistant Salmonella typhimurium ATCC14028 infected in mouse RAW264.7 cells; assay type: toxicity, cell-based; conditions: read-out: Ratio CC50/EC50; in short: as §1
[4] = Cytotoxicity against human HCT-116 cells assessed as reduction in cell viability in presence of gentamicin and measured after 24 hrs by MTT assay; assay type: toxicity, cell-based
In short: (§2)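 Cells were seeded and grown 20 h, then given test compound for 24 h. Media were DMEM + 10% heat-inactivated FBS (RAW264.7, J774.1, INT-407), RPMI 1640 + 10% FBS (THP-1) and McCoy's 5A + 10% FBS (HT-29, HCT-116), at 37°C and 5% CO2. MTT was added at 0.5 g/L for 1 h, formazan dissolved in DMSO, and A570 read. CC50 was calculated by curve fitting.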

[5] = Cytotoxicity against human monocytic THP-1 cells assessed as reduction in cell viability in presence of gentamicin and measured after 24 hrs by MTT assay; assay type: toxicity, cell-based; in short: as §2
[6] = tested on: Salmonella typhimurium; assay: Antibacterial activity against intracellular multidrug-resistant Salmonella typhimurium ATCC14028 infected in human monocytic THP-1 cells assessed as reduction in viability of intracellular bacteria incubated for 24 hrs in presence of gentamicin by CFU assay; assay type: functional, organism-based, Salmonella enterica subsp. enterica serovar Typhimurium; conditions: Salmonella enterica, ATCC14028, THP-1, 24 h
In short: (§3)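 Bacteria were subcultured 1:100 from overnight LB cultures for 2 h at 37°C and resuspended in PBS to OD600 0.6. Host cells in 6-well plates were infected at MOI 25 for 1 h, treated with 100 mg/L gentamicin for 1 h, then given compound plus 20 mg/L gentamicin for 24 h. Cells were lysed in 0.1% Triton X-100, and lysates were serially diluted and plated on LB agar (37°C, 18 h) for CFU counts.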

[7] = tested on: Salmonella typhimurium; assay: Antibacterial activity against intracellular multidrug-resistant Salmonella typhimurium ATCC14028 infected in PMA induced human macrophagic THP-1 cells assessed as reduction in viability of intracellular bacteria incubated for 24 hrs in presence of gentamicin by CFU assay; assay type: functional, organism-based, Salmonella enterica subsp. enterica serovar Typhimurium; conditions: Salmonella enterica, ATCC14028, THP-1, 24 h; in short: as §3
[8] = tested on: Salmonella typhimurium; assay: Antibacterial activity against intracellular multidrug-resistant Salmonella typhimurium ATCC14028 infected in mouse RAW264.7 cells assessed as reduction in number of intracellular bacteria incubated for 24 hrs in presence of gentamycin by CFU assay; assay type: functional, organism-based, Salmonella enterica subsp. enterica serovar Typhimurium; conditions: Salmonella enterica, ATCC14028, RAW264.7, 24 h; in short: as §3
[9] = tested on: Salmonella typhimurium; assay: Antibacterial activity against intracellular multidrug-resistant Salmonella typhimurium ATCC14028 infected in mouse J774.1 cells assessed as reduction in viability of intracellular bacteria incubated for 24 hrs in presence of gentamicin by CFU assay; assay type: functional, organism-based, Salmonella enterica subsp. enterica serovar Typhimurium; conditions: Salmonella enterica, ATCC14028, J774.1, 24 h; in short: as §3
[10] = Cytotoxicity against mouse RAW264.7 cells assessed as reduction in cell viability measured after 24 hrs by MTT assay; assay type: toxicity, cell-based; in short: as §2
[11] = Cytotoxicity against mouse J774.1 cells assessed as reduction in cell viability in presence of gentamicin and measured after 24 hrs by MTT assay; assay type: toxicity, cell-based; in short: as §2
[12] = Cytotoxicity against human HT-29 cells assessed as reduction in cell viability in presence of gentamicin and measured after 24 hrs by MTT assay; assay type: toxicity, cell-based; in short: as §2
[13] = tested on: Salmonella typhimurium; assay: Antibacterial activity against intracellular multidrug-resistant Salmonella typhimurium ATCC14028 infected in human Intestine 407 cells assessed as reduction in viability of intracellular bacteria incubated for 24 hrs in presence of gentamicin by CFU assay; assay type: functional, organism-based, Salmonella enterica subsp. enterica serovar Typhimurium; conditions: Salmonella enterica, ATCC14028, Intestine 407, 24 h; in short: as §3
[14] = tested on: Staphylococcus aureus; assay: Antibacterial activity against methicillin-resistant Staphylococcus aureus USA 300 infected in mouse RAW264.7 cells assessed as reduction in number of viable intracellular bacteria incubated for 24 hrs by CFU assay; assay type: functional, organism-based; conditions: USA 300, RAW264.7, 24 h; in short: as §3
[15] = tested on: Salmonella typhimurium; assay: Antibacterial activity against intracellular multidrug-resistant Salmonella typhimurium ATCC14028 infected in human HT-29 cells assessed as reduction in viability of intracellular bacteria incubated for 24 hrs in presence of gentamicin by CFU assay; assay type: functional, organism-based, Salmonella enterica subsp. enterica serovar Typhimurium; conditions: Salmonella enterica, ATCC14028, HT-29, 24 h; in short: as §3
[16] = Cytotoxicity against human Intestine 407 cells assessed as reduction in cell viability in presence of gentamicin and measured after 24 hrs by MTT assay; assay type: toxicity, cell-based; in short: as §2
[17] = tested on: Yersinia enterocolitica; assay: Antibacterial activity against Yersinia enterocolitica infected in mouse RAW264.7 cells assessed as reduction in number of viable intracellular bacteria incubated for 24 hrs by CFU assay; assay type: functional, organism-based; conditions: RAW264.7, 24 h
In short: (§4)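 RAW264.7 macrophages in DMEM + 10% heat-inactivated FBS infected 1 h at MOI 25 with bacteria (overnight LB culture diluted 1:100, grown 2 h at 37°C, resuspended in PBS to OD600 0.6). Washed, 100 mg/L gentamicin 1 h, then compound plus 20 mg/L gentamicin for 24 h. Lysed in 0.1% Triton X-100/PBS 10 min at 37°C, lysates serially diluted onto LB agar, colonies counted after 18 h at 37°C.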

[18] = tested on: Salmonella typhi; assay: Antibacterial activity against Salmonella typhi infected in mouse RAW264.7 cells assessed as reduction in number of viable intracellular bacteria incubated for 24 hrs by CFU assay; assay type: functional, organism-based, Salmonella enterica subsp. enterica serovar Typhi; conditions: Salmonella enterica, RAW264.7, 24 h; in short: as §3
[19] = tested on: Listeria monocytogenes; assay: Antibacterial activity against Listeria monocytogenes infected in mouse RAW264.7 cells assessed as reduction in number of viable intracellular bacteria incubated for 24 hrs by CFU assay; assay type: functional, organism-based; conditions: RAW264.7, 24 h; in short: as §4
[20] = Cytotoxicity against PMA induced human macrophagic THP-1 cells assessed as reduction in cell viability in presence of gentamicin and measured after 24 hrs by MTT assay; assay type: toxicity, cell-based; conditions: PMA induced macrophagic THP-1 cells; in short: as §2
[21] = tested on: Salmonella typhimurium; assay: Antibacterial activity against intracellular multidrug-resistant clinical isolate Salmonella typhimurium CGC18 infected in mouse RAW264.7 cells assessed as reduction in number of intracellular bacteria incubated for 24 hrs in presence of gentamycin by CFU assay; assay type: functional, organism-based, Salmonella enterica subsp. enterica serovar Typhimurium; conditions: Salmonella enterica, CGC18, RAW264.7, 24 h; in short: as §3
[22] = tested on: Salmonella typhimurium; assay: Antibacterial activity against intracellular multidrug-resistant Salmonella typhimurium ATCC14028 infected in human HCT-116 cells assessed as reduction in viability of intracellular bacteria incubated for 24 hrs in presence of gentamicin by CFU assay; assay type: functional, organism-based, Salmonella enterica subsp. enterica serovar Typhimurium; conditions: Salmonella enterica, ATCC14028, HCT-116, 24 h; in short: as §3
[23] = tested on: Salmonella typhimurium; assay: Antibacterial activity against intracellular ciprofloxacin-resistant Salmonella typhimurium NL10 infected in mouse RAW264.7 cells assessed as reduction in number of intracellular bacteria incubated for 24 hrs in presence of gentamycin by CFU assay; assay type: functional, organism-based, Salmonella enterica subsp. enterica serovar Typhimurium; conditions: Salmonella enterica, NL10, RAW264.7, 24 h; in short: as §3
[24] = target: D(2) dopamine receptor (Homo sapiens) (UniProt P14416); assay: Inhibition of isotope-labelled spiperone binding to recombinant dopamine D2 receptor (unknown origin)
In short: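 Human recombinant D2L receptor expressed in CHO cells (20 μg) incubated with increasing compound concentrations and 0.16 nM [3H]spiperone in Tris-HCl pH 7.4, 120 min at 25°C. Bound radioligand measured by filtration, washing and counting. Nonspecific binding defined with 10 μM haloperidol. Run as a contract service.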

D(2) dopamine receptor (Homo sapiens), sequence (P14416 whole entry): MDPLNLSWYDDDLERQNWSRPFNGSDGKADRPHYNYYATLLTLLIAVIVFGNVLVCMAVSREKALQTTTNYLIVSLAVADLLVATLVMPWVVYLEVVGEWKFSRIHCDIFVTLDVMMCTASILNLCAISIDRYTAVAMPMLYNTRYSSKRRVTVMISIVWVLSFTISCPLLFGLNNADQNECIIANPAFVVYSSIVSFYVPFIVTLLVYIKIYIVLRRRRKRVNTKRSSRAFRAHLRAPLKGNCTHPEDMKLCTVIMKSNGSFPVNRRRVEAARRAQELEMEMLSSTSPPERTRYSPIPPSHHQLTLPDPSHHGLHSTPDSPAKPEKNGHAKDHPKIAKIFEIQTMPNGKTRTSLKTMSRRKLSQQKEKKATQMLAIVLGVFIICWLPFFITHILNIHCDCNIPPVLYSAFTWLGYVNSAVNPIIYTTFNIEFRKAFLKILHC

Compound	CC50 [1] [µM]	pEC50 [2]	selectivity ratio [3]	also measured
Clc1ccc2c(c1)C(NCCN1CCCC1)=Nc1ccccc1O2	26.6	5.31	5.4	
NCC(=O)Nc1ccc(-n2nc(C(F)(F)F)cc2-c2ccc3c(ccc4ccccc43)c2)cc1 [AR-12]	7.7			
Clc1ccc2c(c1)C(NCCc1cccnc1)=Nc1ccccc1O2	74	4.42	1.9	
Clc1ccc2c(c1)C(NCCc1ccncc1)=Nc1ccccc1O2	51.1	4.73	2.8	
Oc1ccc(CCNC2=Nc3ccccc3Oc3ccc(Cl)cc32)cc1	52.1	4.47	1.6	
O=C(O)c1cn(C2CC2)c2cc(N3CCNCC3)c(F)cc2c1=O [CIPROFLOXACIN]		6.82		
CC(C)CCNC1=Nc2ccccc2Oc2ccc(Cl)cc21	70.1	4.26	1.3	
CN1CCCC1CCNC1=Nc2ccccc2Oc2ccc(Cl)cc21 (stereo not drawn)	23	5.91	18.9	
Clc1ccc2c(c1)C(NCCc1ccccc1)=Nc1ccccc1O2	56.3	4.67	2.7	
Clc1ccc2c(c1)C(NCCN1CCNCC1)=Nc1ccccc1O2	23.4	6.41	60	CC50 at 24 h [4]: 41 µM; CC50 at 24 h [5]: 28.4 µM; pEC50 [6]: 5.75; pEC50 [7]: 6.66; pEC50 [8]: 6.62; pEC50 [9]: 6.66; CC50 at 24 h [10]: 20.7 µM; CC50 at 24 h [11]: 15.4 µM; CC50 at 24 h [12]: 32.5 µM; pEC50 [13]: 5.52; pEC50 [14]: 5.76; pEC50 [15]: 5.39; CC50 at 24 h [16]: 40.5 µM; pEC50 [17]: 6.08; pEC50 [18]: 6.55; pEC50 [19]: 5.82; CC50 at 24 h [20]: 30.3 µM; pEC50 [21]: 6.20; pEC50 [22]: 5.61; pEC50 [23]: 6.19
O=C1CCCN1CCCNC1=Nc2ccccc2Oc2ccc(Cl)cc21	> 90	< 4.05		
Clc1ccc2c(c1)C(N1CCNCC1)=Nc1ccccc1O2 [AMOXAPINE]	107	5.14	14.8	inhibition [24]: Active
Clc1ccc2c(c1)C(NCCCN1CCCCC1)=Nc1ccccc1O2	19.6	5.95	17.5	
O=C(CNC1=Nc2ccccc2Oc2ccc(Cl)cc21)N1CCCC1	> 90	< 4.05		
Clc1ccc2c(c1)C(NCCc1ccc(Cl)c(Cl)c1)=Nc1ccccc1O2	82.7	4.51	2.7	
Fc1ccc(CCNC2=Nc3ccccc3Oc3ccc(Cl)cc32)cc1	> 90	4.35	> 2	
Clc1ccc2c(c1)C(NCc1ccccc1)=Nc1ccccc1O2	60.8	4.71	3.1	
Clc1ccc2c(c1)C(NCCN1CCOCC1)=Nc1ccccc1O2	84.7	4.50	2.6	
Clc1ccc2c(c1)C(NCC1CC1)=Nc1ccccc1O2	80.3	4.36	1.8	
Clc1ccc2c(c1)C(NCCN1CCCCC1)=Nc1ccccc1O2	22.2	5.36	5.1	
CCCNC1=Nc2ccccc2Oc2ccc(Cl)cc21	112	4.25	2	
CN(C)CCNC1=Nc2ccccc2Oc2ccc(Cl)cc21	34.6	5.44	9.5	
CCC(CC)NC1=Nc2ccccc2Oc2ccc(Cl)cc21	72.8	4.55	2.6	
CCCCCNC1=Nc2ccccc2Oc2ccc(Cl)cc21	72.7	4.27	1.3	
Clc1ccc2c(c1)C(NCCCN1CCCC1)=Nc1ccccc1O2	16.3	5.95	14.6	
Clc1ccc(CCNC2=Nc3ccccc3Oc3ccc(Cl)cc32)cc1	> 90	4.27	> 1.7	
